Test results published in ChEMBL document CHEMBL3627629 (Bioorg Med Chem Lett, 2015).

target: T1, Muscarinic acetylcholine receptor M1 (Homo sapiens, UniProt P11229); assay: Displacement of [3H]NMS from human muscarinic M1 receptor expressed in CHO cells after 2 hrs by liquid scintillation spectrometry analysis; assay type: cell-based
T1 sequence (P11229 whole entry): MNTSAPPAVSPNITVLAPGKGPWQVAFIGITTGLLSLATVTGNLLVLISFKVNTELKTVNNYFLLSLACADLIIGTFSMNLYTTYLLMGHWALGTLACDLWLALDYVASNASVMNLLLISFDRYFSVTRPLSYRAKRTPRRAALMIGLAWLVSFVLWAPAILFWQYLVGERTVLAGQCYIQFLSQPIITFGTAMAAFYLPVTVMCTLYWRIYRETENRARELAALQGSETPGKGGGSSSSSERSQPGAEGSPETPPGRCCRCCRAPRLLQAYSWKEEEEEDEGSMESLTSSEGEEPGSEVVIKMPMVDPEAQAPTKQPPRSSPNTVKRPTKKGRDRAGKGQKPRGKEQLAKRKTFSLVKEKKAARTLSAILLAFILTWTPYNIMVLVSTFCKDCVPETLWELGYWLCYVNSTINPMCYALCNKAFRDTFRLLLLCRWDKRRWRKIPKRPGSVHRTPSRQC
In short: (§1)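 Membranes from CHO cells stably expressing recombinant human receptor: 10 µg protein/well for M1 and M5, 3 µg for M3. Incubated with 0.3 nM [3H]NMS and 1 nM–100 µM analog in 50 mM Tris-HCl pH 7.4, 2 h at 25 °C. Nonspecific binding defined with 1 µM atropine. GF/B filtration, washed three times. Ki from IC50 by Cheng-Prusoff. Three independent experiments in duplicate, mean ± SEM.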

Structure (SMILES)	Ki
COc1ccc(CCOC(=O)C2(c3ccccc3)CCN(C)CC2)cc1OC	10.8 µM
COc1ccc(CCOC(=O)C2(c3ccccc3)CCN(C)CC2)cc1	1.2 µM
COc1ccc(CCNC(=O)NCC2(c3ccccc3)CCN(C)CC2)cc1	5.4 µM
COc1ccc(CCC(=O)OCC2(c3ccccc3)CCN(C)CC2)cc1OC	3.63 µM
COc1ccc(CCNC(=O)NCC2(c3ccccc3)CCN(C)CC2)cc1OC	> 10 µM
COc1ccc(CCC(=O)NCC2(c3ccccc3)CCN(C)CC2)cc1OC	> 10 µM
COc1ccc(CCNC(=O)C2(c3ccccc3)CCN(C)CC2)cc1	> 10 µM
COc1ccc(CCC(=O)NCC2(c3ccccc3)CCN(C)CC2)cc1	3.44 µM
COc1ccc(CCC(=O)OCC2(c3ccccc3)CCN(C)CC2)cc1	0.67 µM
COc1ccc(CCOC(=O)NCC2(c3ccccc3)CCN(C)CC2)cc1	2.91 µM
COc1ccc(CCNC(=O)OCC2(c3ccccc3)CCN(C)CC2)cc1OC	5.09 µM
COc1ccc(CCNC(=O)C2(c3ccccc3)CCN(C)CC2)cc1OC	> 30 µM

target: Muscarinic acetylcholine receptor M3 (Homo sapiens, UniProt P20309); assay: Displacement of [3H]NMS from human muscarinic M3 receptor expressed in CHO cells after 2 hrs by liquid scintillation spectrometry analysis; assay type: cell-based; in short: as §1
Sequence (P20309 whole entry): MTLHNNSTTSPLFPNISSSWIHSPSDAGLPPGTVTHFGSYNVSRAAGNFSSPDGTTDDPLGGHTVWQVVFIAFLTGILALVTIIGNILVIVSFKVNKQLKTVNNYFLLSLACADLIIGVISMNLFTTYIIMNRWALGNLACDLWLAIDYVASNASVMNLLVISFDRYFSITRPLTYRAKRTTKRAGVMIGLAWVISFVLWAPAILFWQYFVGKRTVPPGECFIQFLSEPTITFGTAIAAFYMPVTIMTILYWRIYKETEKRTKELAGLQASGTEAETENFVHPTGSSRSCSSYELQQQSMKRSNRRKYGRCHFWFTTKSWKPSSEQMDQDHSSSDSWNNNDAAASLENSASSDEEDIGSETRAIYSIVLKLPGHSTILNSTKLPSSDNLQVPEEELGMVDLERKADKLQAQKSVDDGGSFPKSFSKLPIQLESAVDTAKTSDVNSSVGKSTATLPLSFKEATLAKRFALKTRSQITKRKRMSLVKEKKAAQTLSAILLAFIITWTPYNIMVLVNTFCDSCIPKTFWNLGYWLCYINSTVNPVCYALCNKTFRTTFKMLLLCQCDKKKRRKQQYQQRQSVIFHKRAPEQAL

Structure (SMILES)	Ki
COc1ccc(CCOC(=O)C2(c3ccccc3)CCN(C)CC2)cc1OC	5.26 µM
COc1ccc(CCOC(=O)C2(c3ccccc3)CCN(C)CC2)cc1	0.64 µM
COc1ccc(CCNC(=O)NCC2(c3ccccc3)CCN(C)CC2)cc1	3.55 µM
COc1ccc(CCC(=O)OCC2(c3ccccc3)CCN(C)CC2)cc1OC	4.6 µM
COc1ccc(CCNC(=O)NCC2(c3ccccc3)CCN(C)CC2)cc1OC	> 10 µM
COc1ccc(CCC(=O)NCC2(c3ccccc3)CCN(C)CC2)cc1OC	> 30 µM
COc1ccc(CCNC(=O)C2(c3ccccc3)CCN(C)CC2)cc1	3.29 µM
COc1ccc(CCC(=O)NCC2(c3ccccc3)CCN(C)CC2)cc1	1.54 µM
COc1ccc(CCC(=O)OCC2(c3ccccc3)CCN(C)CC2)cc1	0.37 µM
COc1ccc(CCOC(=O)NCC2(c3ccccc3)CCN(C)CC2)cc1	2.3 µM
COc1ccc(CCNC(=O)OCC2(c3ccccc3)CCN(C)CC2)cc1OC	4.03 µM
COc1ccc(CCNC(=O)C2(c3ccccc3)CCN(C)CC2)cc1OC	> 10 µM

target: T2, Muscarinic acetylcholine receptor M5 (Homo sapiens, UniProt P08912); assay: Displacement of [3H]NMS from human muscarinic M5 receptor expressed in CHO cells after 2 hrs by liquid scintillation spectrometry analysis; assay type: cell-based; in short: as §1
T2 sequence (P08912 whole entry): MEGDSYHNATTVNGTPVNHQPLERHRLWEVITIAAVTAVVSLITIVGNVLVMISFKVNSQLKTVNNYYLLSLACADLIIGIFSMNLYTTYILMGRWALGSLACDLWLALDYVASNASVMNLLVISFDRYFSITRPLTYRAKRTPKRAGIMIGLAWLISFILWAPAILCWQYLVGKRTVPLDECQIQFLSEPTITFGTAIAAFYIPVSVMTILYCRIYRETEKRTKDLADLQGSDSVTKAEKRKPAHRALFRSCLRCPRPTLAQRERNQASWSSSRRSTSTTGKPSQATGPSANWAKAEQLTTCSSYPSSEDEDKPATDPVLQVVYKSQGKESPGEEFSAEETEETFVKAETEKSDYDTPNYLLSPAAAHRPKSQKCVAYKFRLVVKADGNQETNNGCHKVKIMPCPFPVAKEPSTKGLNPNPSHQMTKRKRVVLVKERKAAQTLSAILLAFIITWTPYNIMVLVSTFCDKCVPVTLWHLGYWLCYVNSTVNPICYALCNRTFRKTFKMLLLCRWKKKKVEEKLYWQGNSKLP

Structure (SMILES)	Ki
COc1ccc(CCOC(=O)C2(c3ccccc3)CCN(C)CC2)cc1OC	6.95 µM
COc1ccc(CCOC(=O)C2(c3ccccc3)CCN(C)CC2)cc1	0.87 µM
COc1ccc(CCNC(=O)NCC2(c3ccccc3)CCN(C)CC2)cc1	4.3 µM
COc1ccc(CCC(=O)OCC2(c3ccccc3)CCN(C)CC2)cc1OC	2.14 µM
COc1ccc(CCNC(=O)NCC2(c3ccccc3)CCN(C)CC2)cc1OC	> 10 µM
COc1ccc(CCC(=O)NCC2(c3ccccc3)CCN(C)CC2)cc1OC	> 10 µM
COc1ccc(CCNC(=O)C2(c3ccccc3)CCN(C)CC2)cc1	6.97 µM
COc1ccc(CCC(=O)NCC2(c3ccccc3)CCN(C)CC2)cc1	1.81 µM
COc1ccc(CCC(=O)OCC2(c3ccccc3)CCN(C)CC2)cc1	0.38 µM
COc1ccc(CCOC(=O)NCC2(c3ccccc3)CCN(C)CC2)cc1	2.05 µM
COc1ccc(CCNC(=O)OCC2(c3ccccc3)CCN(C)CC2)cc1OC	5.41 µM
COc1ccc(CCNC(=O)C2(c3ccccc3)CCN(C)CC2)cc1OC	> 30 µM
